Results: ChEMBL document CHEMBL1828511, “Searching for new NO-donor aspirin-like molecules: Furoxanylacyl derivatives of salicylic acid and related furazans” (Bioorg Med Chem, 2011)
Activity calls are given as the source filed them. The rule behind the calls is not given here.

Key:
[1] = Stability of the compound in 0.1 M HCl at pH 1 assessed as compound remaining at 100 uM after 3 hrs by RP-HPLC analysis; assay type: physicochemical; details: read-out: Stability
[2] = Stability of the compound in phosphate buffer at pH 7.4 assessed as half life at 100 uM by RP-HPLC analysis; assay type: physicochemical
Outline: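 Compound held at 37 °C, final concentration 100 µM. Aliquots taken over time and analysed by RP-HPLC (C18; acetonitrile/water 55:45 with 0.1% TFA). Pseudo-first-order rate constants and half-lives obtained by fitting remaining ester versus time to one-phase exponential decay.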

[3] = Stability of the compound in human serum assessed as half life at 200 uM by RP-HPLC analysis; assay type: ADME, cell-free
Outline: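 Compound added from 10 mM acetonitrile stock to human serum preheated to 37 °C. Disappearance followed by RP-HPLC (C18; acetonitrile/water 55:45, 0.1% TFA). Half-life from pseudo-first-order fit.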

[4] = biological target: Prostaglandin G/H synthase 1 (Homo sapiens) (UniProt P23219); test: Inhibition of COX1 in human platelets assessed as inhibition of A23187-stimulated TXB2 production at 100 uM pre-incubated for 30 mins before addition of A23187 measured after 10 mins by EIA
Sequence of Prostaglandin G/H synthase 1 (Homo sapiens) (P23219 whole entry): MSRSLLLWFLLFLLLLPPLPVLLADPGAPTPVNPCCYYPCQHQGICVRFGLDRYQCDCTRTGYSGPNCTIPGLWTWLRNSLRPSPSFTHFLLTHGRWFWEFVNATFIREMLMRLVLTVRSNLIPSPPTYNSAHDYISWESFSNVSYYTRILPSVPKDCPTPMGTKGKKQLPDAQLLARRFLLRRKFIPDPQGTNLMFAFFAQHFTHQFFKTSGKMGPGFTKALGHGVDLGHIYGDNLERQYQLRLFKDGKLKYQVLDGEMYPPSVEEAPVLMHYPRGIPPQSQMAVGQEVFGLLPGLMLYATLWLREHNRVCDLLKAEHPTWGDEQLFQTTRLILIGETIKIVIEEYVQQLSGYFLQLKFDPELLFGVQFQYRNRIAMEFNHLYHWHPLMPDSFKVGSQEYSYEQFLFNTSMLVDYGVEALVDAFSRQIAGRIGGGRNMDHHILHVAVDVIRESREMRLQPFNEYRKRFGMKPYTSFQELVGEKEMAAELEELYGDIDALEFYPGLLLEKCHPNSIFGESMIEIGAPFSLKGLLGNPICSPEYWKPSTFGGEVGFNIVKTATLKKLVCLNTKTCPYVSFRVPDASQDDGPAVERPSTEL
Outline: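 Washed human platelets (10⁸ cells/mL) incubated 30 min at 37 °C with compound, diluted from 400-fold DMSO stocks. A23187 (2 µM) then added for 10 min at 37 °C, and reaction stopped with methanol. Supernatant TXB2 measured by EIA. % inhibition versus untreated control, after subtracting no-ionophore background.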

[5] = biological target: T1, Prostaglandin G/H synthase 2 (Homo sapiens) (UniProt P35354); test: Inhibition of COX2 in LPS-stimulated human monocytes assessed as inhibition of arachidonic acid-stimulated PGE2 production at 100 uM pre-incubated for 30 mins before addition of arachidonic acid measured after 15 mins by EIA; assay type: cell-based
T1 sequence (whole entry): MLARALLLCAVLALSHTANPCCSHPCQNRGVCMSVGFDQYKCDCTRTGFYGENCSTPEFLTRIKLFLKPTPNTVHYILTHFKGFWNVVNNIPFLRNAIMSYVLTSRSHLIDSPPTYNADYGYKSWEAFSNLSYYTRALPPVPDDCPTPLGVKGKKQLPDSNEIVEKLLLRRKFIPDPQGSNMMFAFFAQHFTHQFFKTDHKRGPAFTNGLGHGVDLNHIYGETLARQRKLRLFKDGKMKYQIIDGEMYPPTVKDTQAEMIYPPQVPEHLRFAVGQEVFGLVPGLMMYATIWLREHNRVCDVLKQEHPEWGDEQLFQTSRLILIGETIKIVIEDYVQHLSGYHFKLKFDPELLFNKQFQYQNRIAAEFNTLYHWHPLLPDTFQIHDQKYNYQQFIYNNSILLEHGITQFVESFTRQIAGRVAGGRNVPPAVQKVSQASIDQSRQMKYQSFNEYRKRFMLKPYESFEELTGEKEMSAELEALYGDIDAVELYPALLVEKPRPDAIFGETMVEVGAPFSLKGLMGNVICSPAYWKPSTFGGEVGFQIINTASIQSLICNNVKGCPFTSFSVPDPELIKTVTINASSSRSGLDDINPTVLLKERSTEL
Outline: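 Human monocytes (10⁶ cells/mL) induced with LPS for 18 h at 37 °C, 5% CO2, then resuspended in FCS-free RPMI-1640. Compound (from 200-fold DMSO stocks) added for 30 min, then arachidonic acid (100 µM) for 15 min. Supernatant PGE2 by EIA. % inhibition versus untreated control, minus no-arachidonate background.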

[6] = Antiaggregatory activity in human platelet rich plasma assessed as inhibition of collagen-induced platelet aggregation at 300 uM preincubated for 10 mins before collagen challenge measured after 10 mins by aggregometry; assay type: functional
Outline: (§1)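 PRP from citrated human blood (200g, 20 min). Compound preincubated 10 min, then submaximal collagen (0.8–1.5 µg/mL) added. Light transmission recorded at 37 °C under stirring (1000 rpm) for 10 min. Vehicle 0.5% DMSO. Result is % inhibition versus control. IC50 by nonlinear regression, otherwise % inhibition at 300 µM. At least five experiments.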

[7] = tested on: Rattus norvegicus; test: Antiinflammatory activity in Wistar rat assessed as inhibition of carrageenan-induced paw edema at dose equimolar to 120 mg/kg aspirin, administered intragastrically immediately after carrageenan challenge measured after 3 hrs by water plethysmometer relative to control; assay type: functional; details: po, route intragastric
Outline: (§2)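 Male Wistar rats (180–200 g). Edema induced by intraplantar 0.1 mL of 1% carrageenan in 1% CMC into the right hindpaw. Compounds given intragastrically in 1% CMC (10 mL/kg) immediately afterwards. Aspirin at 120 mg/kg, others equimolar. Paw volume by water plethysmometer before and at 3 h. Reported as % inhibition versus vehicle (=100). Groups of 6–8, mean ± SEM, Dunnett's test.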

[8] = tested on: Rattus norvegicus; test: Ulcerogenicity in Wistar rat assessed as damage in gastric mucosa-lesion index at dose equimolar to 120 mg/kg aspirin, administered intragastrically after 3 hrs by stereomicroscopy; assay type: toxicity, organism-based; parameters: dose 120 mg/kg, route intragastric; details: in vivo, po
Outline: (§3)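 Male Wistar rats (180–200 g), fasted 24 h with water available. Groups of 8–10 given aspirin 120 mg/kg intragastrically, or equimolar doses, in 1% CMC. Killed 3 h later. Glandular mucosa examined under stereomicroscope. Each hemorrhagic lesion scored by greatest length and summed as lesion index. Mean ± SEM, ANOVA with Newman–Keuls test.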

[9] = Antiaggregatory activity in human platelet rich plasma assessed as inhibition of collagen-induced platelet aggregation preincubated for 10 mins before collagen challenge measured after 10 mins by aggregometry; assay type: functional; outline: as §1
[10] = biological target: T2, Thromboxane A2 receptor (Homo sapiens, UniProt P21731); test: Antagonist activity at thromboxane receptor in human blood assessed as inhibition of U-46619-induced effect; assay type: functional
T2 sequence (P21731 whole entry): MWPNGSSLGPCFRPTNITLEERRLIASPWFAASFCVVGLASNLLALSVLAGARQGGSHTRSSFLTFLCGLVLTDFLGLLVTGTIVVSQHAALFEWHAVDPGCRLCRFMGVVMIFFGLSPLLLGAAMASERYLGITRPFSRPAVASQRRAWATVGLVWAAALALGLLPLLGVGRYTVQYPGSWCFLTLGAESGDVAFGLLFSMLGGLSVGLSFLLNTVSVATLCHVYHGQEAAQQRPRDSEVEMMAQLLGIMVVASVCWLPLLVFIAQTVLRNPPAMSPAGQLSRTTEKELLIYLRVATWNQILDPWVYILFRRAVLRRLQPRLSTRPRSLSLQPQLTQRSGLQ
Outline: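 Citrated human blood pretreated with 1 mM acetylsalicylic acid; PRP made by 200g spin for 20 min. PRP incubated with compound or vehicle (0.5% DMSO), then challenged with U-46619 (0.5–2.5 µM). Aggregation recorded as light transmission at 37 °C with stirring. At least four experiments per compound.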

[11] = Antiaggregatory activity in human platelet rich plasma assessed as inhibition of collagen-induced platelet aggregation preincubated for 10 mins before collagen challenge measured after 10 mins by aggregometry in presence of 50 uM of sGC inhibitor ODQ; assay type: functional
Outline: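 Collagen-induced aggregation in human PRP run as in the standard assay, with the sGC inhibitor ODQ (50 µM) present. Compound preincubated 10 min before submaximal collagen (0.8–1.5 µg/mL). Light transmission followed 10 min at 37 °C. At least five experiments.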

[12] = tested on: Aorta; test: Vasodilatory activity in Wistar rat thoracic aorta assessed as relaxation of L-phenylephrine-induced vasoconstriction; assay type: functional, tissue-based
Outline: (§4)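 Rat aortic strips equilibrated 120 min, then contracted with phenylephrine. At plateau, cumulative concentrations of vasodilator added. Tension recorded isometrically. Results given as EC50 ± SE. Where tested, ODQ was added to the bath 5 min before contraction.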

[13] = tested on: Aorta; test: Vasodilatory activity in Wistar rat thoracic aorta assessed as relaxation of L-phenylephrine-induced vasoconstriction in presence of 1 uM sGC inhibitor ODQ; assay type: functional, tissue-based; outline: as §4
[14] = tested on: Rattus norvegicus; test: Antiinflammatory activity in Wistar rat assessed as inhibition of carrageenan-induced paw edema at 120 mg/kg, administered intragastrically immediately after carrageenan challenge measured after 3 hrs by water plethysmometer relative to control; assay type: functional; details: po, route intragastric; outline: as §2
[15] = Stability of the compound in phosphate buffer at pH 7.4 assessed as compound remaining at 100 uM after 3 hrs by RP-HPLC analysis; assay type: physicochemical; details: read-out: Stability
Outline: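 Each compound was incubated in pH 7.4 aqueous buffer at a final 100 µM and held at 37 ± 0.5 °C. Aliquots taken at timed intervals were run on RP-HPLC (C18; acetonitrile/water 55:45 with 0.1% TFA; 1.2 mL/min), calibrated linearly over 1–200 µM. Remaining ester versus time was fitted to one-phase exponential decay.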

[16] = tested on: Rattus norvegicus; test: Ulcerogenicity in Wistar rat assessed as damage in gastric mucosa-lesion index at 120 mg/kg, administered intragastrically after 3 hrs by stereomicroscopy; assay type: toxicity, organism-based; parameters: dose 120 mg/kg, route intragastric; details: in vivo, po; outline: as §3

With `N#Cc1nonc1CSCC(=O)Oc1ccccc1C(=O)O` the remaining at 3 h, 100 µM [1] was 96%, the half-life at 100 µM [2] was 38 min and the half-life at 200 µM [3] was 14 min. The inhibition [4] was “inactive”, the inhibition [5] was “inactive” and the inhibition at 300 µM [6] was 36%. The inhibition in vivo [7] was 38.9% and the UI [8] was 0.2 mm.
With `NC(=O)c1nonc1CSCC(=O)Oc1ccccc1C(=O)O` the remaining at 3 h, 100 µM [1] was 97%, the half-life at 100 µM [2] was 50 min and the half-life at 200 µM [3] was 27 min. The inhibition [4] was “inactive”, the inhibition [5] was “inactive” and the IC50 [9] was 144 µM. For the same compound, the IC50 [10] was 39 µM, the inhibition in vivo [7] was 39.6% and the UI [8] was 0.3 mm.
`O=C(O)c1ccccc1O` [SALICYLIC ACID] showed an inhibition in vivo at 120 mg/kg ([7]; dose 120 mg/kg) of 36.8% and a UI [8] of 1.1 mm.
For `O=C(CCOc1nonc1-c1ccccc1)Oc1ccccc1C(=O)O`, the remaining at 3 h, 100 µM [1] was 98%, the half-life at 100 µM [2] was 318 min and the half-life at 200 µM [3] was 40 min. For the same compound, the inhibition [4] was “inactive”, the inhibition [5] was “inactive” and the inhibition at 300 µM [6] was 12%. It also gave an inhibition in vivo [7] of 38.6% and a UI [8] of 1.2 mm.
For `N#Cc1c(CSCC(=O)Oc2ccccc2C(=O)O)no[n+]1[O-]`, the remaining at 3 h, 100 µM [1] was 96%, the half-life at 100 µM [2] was 33 min and the half-life at 200 µM [3] was 13 min. For the same compound, the inhibition [4] was “inactive”, the inhibition [5] was “inactive” and the IC50 [9] was 7.3 µM. The IC50 [11] was 88 µM, the Activity [12] was “Dose-dependent effect” and the EC50 [12] was 0.04 µM. The EC50 [13] was 2.4 µM, the inhibition in vivo [7] was 54.9% and the UI [8] was 1.2 mm.
Compound `O=C(CCOc1no[n+]([O-])c1-c1ccccc1)Oc1ccccc1C(=O)O` has a remaining at 3 h, 100 µM [1] of 98%, a half-life at 100 µM [2] of 288 min and a half-life at 200 µM [3] of 35 min. For the same compound, the inhibition [4] was “inactive”, the inhibition [5] was “inactive” and the inhibition at 300 µM [6] was 17%. For the same compound, the Activity [12] was “Dose-dependent effect”, the EC50 [12] was 11 µM and the inhibition in vivo [7] was 37.6%. The UI [8] was 0.3 mm.
For `O=C(CCOc1nonc1S(=O)(=O)c1ccccc1)Oc1ccccc1C(=O)O`, the remaining at 3 h, 100 µM [1] was 97%, the half-life at 100 µM [2] was 370 min and the half-life at 200 µM [3] was 35 min. For the same compound, the inhibition [4] was “inactive”, the inhibition [5] was “inactive” and the inhibition at 300 µM [6] was 2.6%. For the same compound, the inhibition in vivo [7] was 38.8% and the UI [8] was 0.3 mm.
`CC(=O)Oc1ccccc1C(=O)O` [ASPIRIN] gave a remaining at 3 h, 100 µM [1] of 90%, a half-life at 200 µM [3] of 63 min and an IC50 [9] of 54 µM. For the same compound, the inhibition in vivo at 120 mg/kg [14] was 43%, the remaining at 3 h, 100 µM [15] was 90% and the UI [16] was 50 mm.
`O=C(CCOc1no[n+]([O-])c1S(=O)(=O)c1ccccc1)Oc1ccccc1C(=O)O` showed a remaining at 3 h, 100 µM [1] of 96%, a half-life at 100 µM [2] of 360 min and a half-life at 200 µM [3] of 30 min. For the same compound, the inhibition [4] was “inactive”, the inhibition [5] was “inactive” and the IC50 [9] was 7.8 µM. For the same compound, the IC50 [11] was 152 µM, the Activity [12] was “Dose-dependent effect” and the EC50 [12] was 0.014 µM. For the same compound, the EC50 [13] was 0.97 µM, the inhibition in vivo [7] was 49.6% and the UI [8] was 0.4 mm.
`NC(=O)c1c(CSCC(=O)Oc2ccccc2C(=O)O)no[n+]1[O-]` gave a remaining at 3 h, 100 µM [1] of 97%, a half-life at 100 µM [2] of 45 min and a half-life at 200 µM [3] of 27 min. For the same compound, the inhibition [4] was “inactive”, the inhibition [5] was “inactive” and the IC50 [9] was 66 µM. The IC50 [11] was 59 µM, the IC50 [10] was 38 µM and the Activity [12] was “Dose-dependent effect”. For the same compound, the EC50 [12] was 23 µM and the inhibition in vivo [7] was 39.4%.
